Laboratory results from ChEMBL document CHEMBL1143382, “Discovery of chiral cyclopropyl dihydro-alkylthio-benzyl-oxopyrimidine (S-DABO) derivatives as potent HIV-1 reverse transcriptase inhibitors with high activity against clinically relevant mutants” (J Med Chem, 2009).
Values belong to the molecule of their own block, whether it stands above or below them.

Legend:
[1] = target: Human immunodeficiency virus type 1 reverse transcriptase (Human immunodeficiency virus 1) (UniProt Q72547); test: Binding affinity to HIV1 reverse transcriptase treated for 3 mins by surface plasmon resonance
[2] = tested on: Human immunodeficiency virus 1; test: Antiviral activity against HIV1 reverse transcriptase Y181C mutant infected in human MT4 cells after 5 days by MTT assay; type: functional, organism-based; settings: Human immunodeficiency virus 1, MT4, 120 h
Outline: (§1)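 MT-4 lymphoid cells infected with the HIV-1 strain carrying the indicated RT mutation in the presence of varying compound concentrations. Viable cells counted by tetrazolium (MTT) colorimetric read-out at day 5 post-infection. […] Mock-infected cells were used for cytotoxicity. Values are means of at least two experiments.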

[3] = Cytotoxicity against human MT4 cells by MTT assay; type: cell-based
[4] = tested on: Human immunodeficiency virus 1; test: Antiviral activity against HIV1 reverse transcriptase Y188L mutant infected in human MT4 cells after 5 days by MTT assay; type: functional, organism-based; settings: Human immunodeficiency virus 1, MT4, 120 h; outline: as §1
[5] = target: Human immunodeficiency virus type 1 reverse transcriptase (Human immunodeficiency virus 1) (UniProt Q72547)
[6] = tested on: Human immunodeficiency virus type 1 reverse transcriptase (Human immunodeficiency virus 1), Q72547 [Y181I]
[7] = tested on: Human immunodeficiency virus type 1 reverse transcriptase (Human immunodeficiency virus 1), Q72547 [K103N]
[8] = tested on: Human immunodeficiency virus 1; test: Antiviral activity against HIV1 reverse transcriptase K103N mutant infected in human MT4 cells after 5 days by MTT assay; type: functional, organism-based; settings: Human immunodeficiency virus 1, MT4, 120 h; outline: as §1
[9] = tested on: Human immunodeficiency virus 1; test: Antiviral activity against wild type HIV1 NL4-3 infected in human MT4 cells after 5 days by MTT assay; type: functional, organism-based; settings: Human immunodeficiency virus 1, NL4-3, MT4, 120 h
[10] = target: T1, Human immunodeficiency virus type 1 reverse transcriptase (Human immunodeficiency virus 1, UniProt Q72547); test: Inhibition of wild type HIV1 reverse transcriptase-DNA binary complex
[11] = target: T2, Human immunodeficiency virus type 1 reverse transcriptase (Human immunodeficiency virus 1, UniProt Q72547, K103N); test: Inhibition of HIV1 recombinant reverse transcriptase K103N mutant-DNA binary complex expressed in Escherichia coli BL21
[12] = target: T2, Human immunodeficiency virus type 1 reverse transcriptase; test: Inhibition of HIV1 recombinant free reverse transcriptase K103N mutant expressed in Escherichia coli BL21
[13] = target: T1, Human immunodeficiency virus type 1 reverse transcriptase; test: Inhibition of wild type HIV1 free reverse transcriptase
[14] = target: T2, Human immunodeficiency virus type 1 reverse transcriptase; test: Inhibition of HIV1 recombinant reverse transcriptase K103N mutant-DNA-dNTP ternary complex expressed in Escherichia coli BL21
[15] = target: T1, Human immunodeficiency virus type 1 reverse transcriptase; test: Inhibition of wild type HIV1 reverse transcriptase-DNA-dNTP ternary complex

Ka [1]: 1 ×10⁴ /M/s
Structure (SMILES): COc1ccc(/C=C/CSc2nc(C(C)c3c(F)cccc3F)c(C)c(=O)[nH]2)cc1 (racemic)

Structure (SMILES): Cc1ccnc2c1NC(=O)c1cccnc1N2C1CC1 [NEVIRAPINE]
EC50 [2]: > 7500 nM
CC50 [3]: > 7500 nM
EC50 [4]: > 7500 nM

Ka [1]: 0.8 ×10⁴ /M/s
Structure (SMILES): Cc1cc(C#N)cc(C)c1Oc1nc(Nc2ccc(C#N)cc2)nc(N)c1Br

Structure (SMILES): Cc1c([C@H](C)c2c(F)cccc2F)nc(SC/C=C/c2ccccc2)[nH]c1=O
ID50 [5]: 10 nM
ID50 [6]: 2990 nM
ID50 [7]: 470 nM

Structure (SMILES): COc1ccc([C@H]2C[C@@H]2CSc2nc([C@@H](C)c3c(F)cccc3F)c(C)c(=O)[nH]2)cc1
EC50 [2]: 7240 nM
CC50 [3]: > 56200 nM
ID50 [5]: 120 nM
EC50 [8]: 5510 nM
EC50 [4]: 1080 nM
ID50 [6]: 2300 nM
ID50 [7]: 830 nM
EC50 [9]: 90 nM

Structure (SMILES): COc1ccc(/C=C/CSc2nc([C@@H](C)c3c(F)cccc3F)c(C)c(=O)[nH]2)cc1
ID50 [5]: 600 nM
ID50 [6]: 27800 nM
ID50 [7]: 7010 nM

Structure (SMILES): COc1ccc([C@H]2C[C@@H]2CSc2nc([C@H](C)c3c(F)cccc3F)c(C)c(=O)[nH]2)cc1
EC50 [2]: 2700 nM
CC50 [3]: > 56200 nM
ID50 [5]: 40 nM
Ki [10]: 30 nM
Ki [11]: 400 nM
Ki [12]: 600 nM
Ki [13]: 40 nM
EC50 [8]: 3710 nM
Ki [14]: 300 nM
EC50 [4]: 700 nM
ID50 [6]: 900 nM
ID50 [7]: 400 nM
EC50 [9]: 10 nM
Ki [15]: 40 nM

Structure (SMILES): COc1ccc(C2CC2CSc2nc(C(C)c3c(F)cccc3F)c(C)c(=O)[nH]2)cc1 (racemic)
EC50 [2]: 160 nM
CC50 [3]: 37300 nM
ID50 [5]: 40 nM
EC50 [8]: 520 nM
EC50 [4]: 45 nM
ID50 [6]: 6000 nM
ID50 [7]: 3000 nM
EC50 [9]: 0.6 nM

Structure (SMILES): COc1ccc([C@@H]2C[C@H]2CSc2nc([C@H](C)c3c(F)cccc3F)c(C)c(=O)[nH]2)cc1
EC50 [2]: 13 nM
CC50 [3]: 14600 nM
Ka [1]: 1 ×10⁴ /M/s
ID50 [5]: 20 nM
Ki [10]: 8 nM
Ki [11]: 40 nM
Ki [12]: 65 nM
Ki [13]: 10 nM
EC50 [8]: 36 nM
Ki [14]: 30 nM
EC50 [4]: 1.5 nM
ID50 [6]: 800 nM
ID50 [7]: 40 nM
EC50 [9]: 0.07 nM
Ki [15]: 9 nM

Structure (SMILES): O=C1Nc2ccc(Cl)cc2[C@@](C#CC2CC2)(C(F)(F)F)O1 [EFAVIRENZ]
EC50 [2]: 8 nM
CC50 [3]: > 320 nM
EC50 [4]: 3 nM

Structure (SMILES): COc1ccc([C@@H]2C[C@H]2CSc2nc([C@@H](C)c3c(F)cccc3F)c(C)c(=O)[nH]2)cc1
EC50 [2]: 520 nM
CC50 [3]: 47200 nM
ID50 [5]: 300 nM
EC50 [8]: 2550 nM
EC50 [4]: 190 nM
ID50 [6]: 6000 nM
ID50 [7]: 600 nM
EC50 [9]: 4.9 nM
